Activity calls are given as the source filed them. The rule behind the calls is not given here.
What was measured:
[1] = system: NCI-N87; assay: Antitumor activity against human NCI-N87 cells xenografted athymic NMRI-nu/nu female mouse as reduction in tumor volume at 20 mg/kg, po administered daily for 25 days relative to control; type: functional; conditions: time 25 day
Outline: (§1)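 Female athymic NMRI-nu/nu mice (5–6 weeks, 21–31 g) given 1–5×10⁶ cells into the right flank; MDA-MB-453 tumors started from fresh 2×2×2 mm fragments. At 40–130 mm³, tumors were randomized to weight-based daily oral gavage (10 ml/kg; 1.8% HP-β-CD, 5% acetic acid (10%), 0.5% Natrosol) or vehicle. Caliper measurement 3×/week, volume π/6×L×W². Expressed as cumulative treated/control volume ratio; one-way ANOVA with Dunnett's test.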

[2] = system: Mus musculus; assay: Antitumor activity against EGFR L858R/T790M mutant driven lung cancer mouse model assessed as […] at 20 mg/kg, po administered daily for 1 week in the presence of rapamycin by MRI analysis; type: functional, organism-based; conditions: time 1.0 weeks
Outline: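 Bitransgenic L858R/T790M EGFR lung tumor mice on continuous doxycycline received oral gavage at 20 mg/kg/day (0.5% methylcellulose–0.4% Tween 80) plus intraperitoneal rapamycin at 2 mg/kg/day (ethanol stock diluted in 5% PEG400/5% Tween 80) for 1 week. Six mice; MRI before and after treatment; regression as mean ± s.d., Student's t-test.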

[3] = system: HT-29; assay: Antitumor activity against human HT-29 cells xenografted athymic NMRI-nu/nu female mouse as reduction in tumor volume at 20 mg/kg, po administered daily for 25 days relative to control; type: functional; conditions: time 25 day
[4] = system: A-431; assay: In vivo inhibition of EGFR in human A-431 cells xenografted athymic NMRI-nu/nu female mouse as reduction in AKT phosphorylation at 20 mg/kg, po administered daily for 25 days by immunohistochemical staining; type: functional, organism-based; conditions: time 25.0 day
Outline: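 A431 flank xenografts in female NMRI-nu/nu mice dosed daily by oral gavage in HP-β-CD/acetic acid/Natrosol vehicle. Tumors collected 6 h after the last dose. Sections immunostained for phospho-EGFR and phospho-AKT.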

[5] = AUC(0-24hrs) in human A-431 cells xenografted athymic NMRI-nu/nu female mouse at 20 mg/kg, po administered daily for 25 days by LC-MS-MS method; type: ADME, organism-based; conditions: in vivo, time 25 day
[6] = system: Mus musculus; assay: Antitumor activity against EGFR L858R/T790M mutant driven lung cancer mouse model assessed as reduction in tumor volume at 20 mg/kg, po administered daily for 4 weeks by MRI analysis relative to control; type: functional; set-up: scale not given: the % may be the effect or the level left
Outline: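 Tet-op-L858R/T790M EGFR/CCSP-rtTA bitransgenic mice, kept on doxycycline diet about 6 weeks and throughout the study. Mice with tumors identified by MRI were gavaged once daily with 20 mg/kg in 0.5% methylcellulose–0.4% Tween 80. MRI repeated at 2 and 4 weeks; tumor volume reduction reported as mean ± s.d.; Student's t-test.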

[7] = system: Mus musculus; assay: Antitumor activity against EGFR L858R/T790M mutant driven lung cancer mouse model assessed as histological change in lung structure at 20 mg/kg, po administered daily for 2 weeks in the presence of rapamycin by IHC staining based analysis; type: functional, organism-based
[8] = organism: Homo sapiens; assay: Inhibition of PHK (unknown origin) assessed as remaining activity relative to control; values are per cent of control
[9] = Inhibition of human EGFR S752_I759del8 mutant expressed in mouse BaF3 cells assessed as reduction in cell survival incubated for 48 hrs by WST assay
[10] = system: Mus musculus; assay: Antitumor activity against EGFR L858R/T790M mutant driven lung cancer mouse model assessed as increase in pigment-laden macrophages indicative of tissue damage and repair at 20 mg/kg, po administered daily for 2 weeks by IHC staining based analysis; type: functional, organism-based
[11] = molecular target: Serine/threonine-protein kinase Sgk1 (Homo sapiens) (UniProt O00141); assay: Inhibition of SGK (unknown origin) assessed as remaining activity relative to control; values are per cent of control
[12] = molecular target: Serine/threonine-protein kinase Nek6 (Homo sapiens) (UniProt Q9HC98); assay: Inhibition of NEK6 (unknown origin) assessed as remaining activity relative to control; values are per cent of control
[13] = Cmax in human HT-29 cells xenografted athymic NMRI-nu/nu female mouse at 20 mg/kg, po administered daily for 25 days by LC-MS-MS method; type: ADME, organism-based; conditions: in vivo, time 25 day
[14] = system: NIH3T3; assay: Inhibition of colony formation in EGFR mutant L858R expressing mouse NIH3T3 cells assessed as number of colonies at 1 to 10000 nM incubated for 2 week by soft agar assay; type: functional, cell-based; conditions: dose 1-10000 nM, time 2.0 weeks
Outline: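 NIH-3T3 cells expressing wild-type or mutant EGFR suspended in top agar (DMEM, 10% calf serum, 0.4% agar) over 0.5% agar bottom layer; drug added to top layer; wild-type cells supplemented with 100 ng/ml EGF. Triplicate plating, 2-week incubation; colonies counted from 10 fields photographed at ×4; values normalized to untreated.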

[15] = molecular target: Protein kinase C alpha type (Homo sapiens) (UniProt P17252); assay: Inhibition of PKCalpha (unknown origin) assessed as remaining activity relative to control; values are per cent of control
[16] = system: Mus musculus; assay: Antitumor activity against EGFR L858R/T790M mutant driven lung cancer mouse model assessed as histological change in foci of localized inflammatory cells at 20 mg/kg, po administered daily for 2 weeks in the presence of rapamycin by IHC staining based analysis; type: functional, organism-based
[17] = molecular target: Mitogen-activated protein kinase 14 (Homo sapiens) (UniProt Q16539); assay: Inhibition of SAPK2a (unknown origin) assessed as remaining activity relative to control; values are per cent of control
[18] = Cmax in human MDA-MB-453 cells xenografted athymic NMRI-nu/nu female mouse at 20 mg/kg, po administered daily for 25 days by LC-MS-MS method; type: ADME, organism-based; conditions: in vivo, time 25 day
[19] = molecular target: cAMP-dependent protein kinase (PKA) (Homo sapiens) (UniProt P22694+P17612+P22612); assay: Inhibition of PKA (unknown origin) assessed as remaining activity relative to control; values are per cent of control
[20] = system: MDA-MB-453; assay: Antitumor activity against human MDA-MB-453 cells xenografted athymic NMRI-nu/nu female mouse as reduction in tumor volume at 20 mg/kg, po administered daily for 25 days relative to control; type: functional; conditions: time 25 day; outline: as §1
[21] = system: Mus musculus; assay: Antitumor activity against EGFR L858R/T790M mutant driven lung cancer mouse model assessed as increase in fibrosis inside tumor nodules at 20 mg/kg, po administered daily for 2 weeks by IHC staining based analysis; type: functional, organism-based
[22] = molecular target: Mitogen-activated protein kinase 11 (Homo sapiens) (UniProt Q15759); assay: Inhibition of SAPK2b (unknown origin) assessed as remaining activity relative to control; values are per cent of control
[23] = organism: Homo sapiens; assay: Inhibition of AMPK (unknown origin) assessed as remaining activity relative to control; values are per cent of control

Sequence of Serine/threonine-protein kinase Nek6 (Homo sapiens) (Q9HC98 whole entry): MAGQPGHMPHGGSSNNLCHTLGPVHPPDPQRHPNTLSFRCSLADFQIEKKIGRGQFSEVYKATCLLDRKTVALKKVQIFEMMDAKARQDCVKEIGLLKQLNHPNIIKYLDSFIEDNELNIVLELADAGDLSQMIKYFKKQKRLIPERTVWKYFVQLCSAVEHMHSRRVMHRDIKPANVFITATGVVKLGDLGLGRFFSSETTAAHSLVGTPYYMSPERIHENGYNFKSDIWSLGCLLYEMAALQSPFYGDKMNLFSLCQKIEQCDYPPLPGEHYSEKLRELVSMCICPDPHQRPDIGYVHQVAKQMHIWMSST
Sequence of Mitogen-activated protein kinase 14 (Homo sapiens) (Q16539 whole entry): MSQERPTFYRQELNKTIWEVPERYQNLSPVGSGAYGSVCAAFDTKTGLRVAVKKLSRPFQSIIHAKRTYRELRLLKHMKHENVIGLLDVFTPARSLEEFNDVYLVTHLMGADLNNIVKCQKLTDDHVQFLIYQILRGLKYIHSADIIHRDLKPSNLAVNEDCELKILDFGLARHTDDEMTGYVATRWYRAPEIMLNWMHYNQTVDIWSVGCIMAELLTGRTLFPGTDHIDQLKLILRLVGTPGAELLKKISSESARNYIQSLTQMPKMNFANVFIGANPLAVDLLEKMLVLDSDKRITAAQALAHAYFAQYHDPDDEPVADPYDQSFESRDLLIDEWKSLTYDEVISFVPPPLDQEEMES
Sequence of Serine/threonine-protein kinase Sgk1 (Homo sapiens) (O00141 whole entry): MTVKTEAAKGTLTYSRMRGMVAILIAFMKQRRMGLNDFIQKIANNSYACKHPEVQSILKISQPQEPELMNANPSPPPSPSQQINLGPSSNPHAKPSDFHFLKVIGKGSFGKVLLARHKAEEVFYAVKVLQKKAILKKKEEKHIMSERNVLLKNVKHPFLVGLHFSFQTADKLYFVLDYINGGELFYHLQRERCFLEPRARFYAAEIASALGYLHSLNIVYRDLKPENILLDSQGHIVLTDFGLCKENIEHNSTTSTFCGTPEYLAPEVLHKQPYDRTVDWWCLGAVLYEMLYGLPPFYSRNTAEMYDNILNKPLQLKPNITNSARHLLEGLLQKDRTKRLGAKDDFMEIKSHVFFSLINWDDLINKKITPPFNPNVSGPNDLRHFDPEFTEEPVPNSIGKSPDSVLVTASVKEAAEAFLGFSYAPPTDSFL
Sequence of Mitogen-activated protein kinase 11 (Homo sapiens) (Q15759 whole entry): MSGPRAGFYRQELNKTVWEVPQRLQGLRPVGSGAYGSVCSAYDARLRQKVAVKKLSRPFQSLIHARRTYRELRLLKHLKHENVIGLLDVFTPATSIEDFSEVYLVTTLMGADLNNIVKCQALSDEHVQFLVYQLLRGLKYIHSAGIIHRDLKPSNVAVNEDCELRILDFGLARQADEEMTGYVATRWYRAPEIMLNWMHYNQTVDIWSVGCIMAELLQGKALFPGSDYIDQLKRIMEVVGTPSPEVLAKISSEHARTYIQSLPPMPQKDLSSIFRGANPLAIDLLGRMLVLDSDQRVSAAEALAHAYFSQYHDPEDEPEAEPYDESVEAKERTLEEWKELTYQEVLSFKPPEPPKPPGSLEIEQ

- AUC at 600 h [5]: 3.2 µM·h
- residual activity [8]: 16%
- residual activity [11]: 72%
- residual activity [12]: 95%
- Cmax [13]: 667 nM
- residual activity [15]: 84%
- residual activity [17]: 15%
- Cmax [18]: 83 nM
- residual activity [19]: 82%
- residual activity [22]: 56%
- residual activity [23]: 75%
Compound: CN(C)C/C=C/C(=O)Nc1cc2c(Nc3ccc(F)c(Cl)c3)ncnc2cc1O[C@H]1CCOC1 [AFATINIB]
- T/C [1]: 4%
- Activity [2]: Active
- T/C [3]: 38%
- inhibition [4]: Active
- Activity [6]: >50%
- Activity [7]: inactive
- IC50 [9]: 0.2 nM
- Activity [10]: Active
- inhibition [14]: Active
- Activity [16]: Active
- T/C [20]: 3%
- Activity [21]: Active
